From ChEMBL document CHEMBL4000151, “Potent Small Agonists of Protease Activated Receptor 2” (ACS Med Chem Lett, 2016) come the findings set out here.

Active and inactive are the calls of the source. No cut-off for these calls is given here. Non-standard residues stand in square brackets, D forms with d. Residues, ends and D or L forms follow the SMILES beside them. ξ: configuration not given here. *: point of attachment. Isoxazole(5-carbonyl) = O=C(c1ccno1)*; ξCha = NC(CC1CCCCC1)C(=O)O; ξChg = NC(C(=O)O)C1CCCCC1; Orn = NCCC[C@H](N)C(=O)O; 2Furoyl = O=C(c1ccco1)*

A word on the EC50: it is the concentration needed to bring the measured effect to its halfway point.

For one data set, the system named is Plasma. The data set can be described thus: Metabolic stability in rat plasma at 1 uM at pH 7.4 after 4 hrs by UPLC-MS analysis. It counts as ADME, cell-free. The settings on record: pH 7.4, 4 h. The gist of the method: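 Compound from DMSO stock added to a 1:1 mixture of PBS and rat plasma at 37 °C, 1 μM initial. Aliquots taken at 0 to 240 min and quenched in MeCN, then centrifuged. Supernatant analysed by UPLC-MS as % of t = 0 peak area; n = 3.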

The test system of a further data set is CHO. The data set can be described thus: Induction of intracellular calcium release in PAR2 deficient CHO cells at 100 uM measured for 300 secs by Fluo-3 AM dye-based fluorescence assay. The class given is functional, cell-based. The note with it: Cricetulus griseus. The gist of the method:
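CHO cells stably expressing human PAR2 (wild-type or point mutant), or untransfected CHO cells, plated ~5 × 10^4/well overnight at 37 °C. Loaded 1 h at 37 °C with 4 μM Fluo-3 AM in HBSS with 1% FBS, then washed into HBSS with 2.5 mM probenecid and 20 mM HEPES, pH 7.4. Compound added over a concentration range. Ca2+ read 300 s (ex 495/em 520 nm); duplicates; normalized to calcimycin; EC50 from nonlinear regression.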
Background: A change in cytosolic calcium serves as a functional read-out for many receptors and channels.

Data set [1] has as its target T1, Proteinase-activated receptor 2 (Homo sapiens, UniProt P55085).
T1 sequence (P55085 whole entry): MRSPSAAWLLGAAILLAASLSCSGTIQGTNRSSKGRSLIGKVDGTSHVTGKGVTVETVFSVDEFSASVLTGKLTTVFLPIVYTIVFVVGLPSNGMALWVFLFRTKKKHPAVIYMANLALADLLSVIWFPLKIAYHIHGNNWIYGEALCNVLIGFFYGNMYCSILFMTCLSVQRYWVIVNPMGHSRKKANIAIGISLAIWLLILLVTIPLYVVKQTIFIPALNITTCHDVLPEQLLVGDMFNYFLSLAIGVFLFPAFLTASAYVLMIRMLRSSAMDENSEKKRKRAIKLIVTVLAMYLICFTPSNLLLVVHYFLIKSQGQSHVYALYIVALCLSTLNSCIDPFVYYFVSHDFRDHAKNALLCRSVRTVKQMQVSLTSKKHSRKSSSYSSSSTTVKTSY
The data set can be described thus: Agonist activity at human PAR2 expressed in CHO cells assessed as induction of intracellular calcium release measured for 300 secs by Fluo-3 AM dye-based fluorescence assay. It counts as functional, cell-based. In a few lines: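 CHO cells stably expressing human PAR2 (wild-type or point mutant), or untransfected CHO cells, plated ~5 × 10^4/well overnight at 37 °C. Loaded 1 h at 37 °C with 4 μM Fluo-3 AM in HBSS with 1% FBS, then washed into HBSS with 2.5 mM probenecid and 20 mM HEPES, pH 7.4. Compound added over a concentration range.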

In data set [2] the target is Proteinase-activated receptor 2 (Homo sapiens) (UniProt P55085). The data set can be described thus: Agonist activity at PAR2 in human MDA-MB-231 cells assessed as induction of chemotaxis at 100 nM incubated for 24 hrs cells preincubated with PAR2 antibody SAM11 prior to test compound addition by transwell migration assay. It counts as cell-based. In a few lines:
(§1)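 MDA-MB-231 cells lifted non-enzymatically into serum-free L-15 with 0.1% BSA and seeded at 2.5 × 10^5/insert on collagen-coated 5 μm transwell membranes, 3 h at 37 °C. Agonist at 100 nM placed in the bottom chamber for 24 h; SAM11 anti-PAR2 antibody (1 μg/mL) preincubated 30 min where used. Migrated cells stained with crystal violet and counted; chemotactic index = agonist/random migration.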

Data set [3] shares this target. The data set can be described thus: Agonist activity at PAR2 in human MDA-MB-231 cells assessed as induction of chemotaxis at 100 nM incubated for 24 hrs by transwell migration assay. The class given is cell-based. The gist of the method:
as §1

Data set [4] has the same target. The data set can be described thus: Agonist activity at PAR2 in human PC3 cells assessed as induction of intracellular calcium release at 25 uM of first compound treatment followed by 100 uM of second compound treatment by Fluo-3 AM dye based fluorescence assay. The class given is functional, cell-based.

Turning to `NC(=O)[C@@H](NC(=O)[C@H](CC1CCCCC1)NC(=O)c1ccno1)C1CCCCC1`, the Stability result in the data set on Plasma is recorded as “Stable”. In addition, the result with CHO was inactive.
As to `CC[C@H](C)[C@H](NC(=O)[C@H](CC(C)C)NC(=O)c1ccco1)C(=O)NCC(=O)N[C@@H](CCCN=C(N)N)C(=O)N[C@@H](CC(C)C)C(=O)N[C@@H](CCCN)C(N)=O` (2Furoyl-LIGRL[Orn]-NH2), the EC50 in data set [1] turned out to be 300 nM.
On to `CC[C@H](C)[C@H](NC(=O)[C@H](CC(C)C)NC(=O)c1ccco1)C(=O)NCC(=O)N[C@@H](CCCNC(=N)N)C(=O)N[C@@H](CC(C)C)C(=O)N[C@@H](CCCN)C(N)=O` (2Furoyl-LIGRL[Orn]-NH2), for which the result (in data set [2]; in the data set with CHO; in data set [4]) was inactive. The outcome in data set [3] was Active.
On to `CC[C@H](C)[C@H](NC(=O)C(CC1CCCCC1)NC(=O)c1ccno1)C(=O)NCC(=O)N[C@@H](CCCNC(=N)N)C(=O)N[C@@H](CC(C)C)C(N)=O` (stereo not given in full) ({Isoxazole(5-carbonyl)}-[ξCha]IGRL-NH2), for which the EC50 in data set [1] turned out to be 200 nM.
As for `CC(C)C[C@H](NC(=O)[C@H](CCCNC(=N)N)NC(=O)CNC(=O)C(NC(=O)C(CC1CCCCC1)NC(=O)c1ccno1)C1CCCCC1)C(N)=O` (stereo not given in full) ({Isoxazole(5-carbonyl)}-[ξCha][ξChg]GRL-NH2), in data set [1], the EC50 amounted to 80 nM.
For H-SLIGKV-NH2, in data set [1], the EC50 is 3000 nM.
